Reference: ChEMBL document CHEMBL4371098, “C-Phycocyanin from Spirulina Inhibits α-Synuclein and Amyloid-β Fibril Formation but Not Amorphous Aggregation” (J Nat Prod, 2019)
Activity calls are given as the source filed them. The calls are words filed in the database; no cut-off is given here.

What was measured:
[1] = tested on: Alpha-synuclein (Homo sapiens), P37840 [A53T]; test: Induction of conformational changes in human alpha-synuclein A53T mutant expressed in Escherichia coli BL21(DE3) assessed as ion population arrival time distribution at 2 uM after 20 hrs by ion mobility-mass spectrometry analysis (reference value: 5.23 milliseconds)
[2] = Self fibrillation of the compound in pH 7.4 ammonium acetate buffer after 100 hrs by ThT fluorescence assay
Method in brief: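 C-PC alone incubated in 500 mM ammonium acetate pH 7.4 at 37 °C with ThT; fluorescence at 440/490 nm tracked over time.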

[3] = tested on: Alpha-synuclein (Homo sapiens), P37840 [A53T]; test: Inhibition of fibril formation of human alpha-synuclein A53T mutant expressed in Escherichia coli BL21(DE3) after 100 hrs by ThT fluorescence assay
Method in brief: (§1)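 αS (10 μM) incubated 100 h at 37 °C in 500 mM ammonium acetate pH 7.4 with C-PC at αS:C-PC 2:1 to 200:1; ThT read at 440/490 nm; inhibition = end-point (100 h) ThT fluorescence with C-PC as percentage of αS alone; n = 3, mean ± SEM.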

[4] = tested on: Alpha-synuclein (Homo sapiens), P37840 [A53T]; test: Inhibition of fibril formation of human alpha-synuclein A53T mutant expressed in Escherichia coli BL21(DE3) at protein to compound molar ratio of 200:1 after 100 hrs by ThT fluorescence assay relative to control; details: concentration not given here; method in brief: as §1
[5] = tested on: Alpha-synuclein (Homo sapiens), P37840 [A53T]; test: Inhibition of preformed fibrils of human alpha-synuclein A53T mutant expressed in Escherichia coli BL21(DE3) at 5 uM treated after 60 hrs during fibril elongation phase by ThT fluorescence assay
Method in brief: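 ThT-monitored αS (10 μM) aggregation at 37 °C in 500 mM ammonium acetate pH 7.4; C-PC (5 μM) added at 60 h during elongation, and fluorescence (440/490 nm) followed afterwards; n = 3.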

[6] = tested on: Alpha-synuclein (Homo sapiens), P37840 [A53T]; test: Inhibition of fibril formation of human alpha-synuclein A53T mutant expressed in Escherichia coli BL21(DE3) assessed as reduction in mature fibrils formation at 2 uM after 100 hrs by uranyl acetate staining based transmission electron microscopic method
Method in brief: (§2)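 End-point samples from ThT aggregation assays (αS or Aβ 10 μM, C-PC 2 μM; αS 100 h, Aβ40 25 h, Aβ42 2 h) adsorbed on carbon-coated grids, negatively stained with 2% (w/v) uranyl acetate, imaged by TEM.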

[7] = target: Amyloid-beta precursor protein (Homo sapiens) (UniProt P05067); test: Inhibition of amyloid beta (1 to 40) (unknown origin) fibril formation at 2 uM after 25 hrs by uranyl acetate staining based transmission electron microscopic method; method in brief: as §2
[8] = target: Amyloid-beta precursor protein (Homo sapiens) (UniProt P05067); test: Inhibition of amyloid beta (1 to 42) (unknown origin) fibril formation at 2 uM after 2 hrs by uranyl acetate staining based transmission electron microscopic method; method in brief: as §2
[9] = target: Amyloid-beta precursor protein (Homo sapiens) (UniProt P05067); test: Inhibition of amyloid beta (1 to 40) (unknown origin) fibril formation at protein to compound ratio of 5:1 after 100 hrs by ThT fluorescence assay
Method in brief: (§3)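 Aβ40 or Aβ42 (10 μM; NaOH-pretreated stock for monomerization) incubated with C-PC at 5:1 Aβ:C-PC in 500 mM ammonium acetate pH 7.4, 37 °C, sealed plates, up to 100 h; ThT fluorescence 440/490 nm; triplicate, mean ± SEM.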

[10] = target: Amyloid-beta precursor protein (Homo sapiens) (UniProt P05067); test: Inhibition of amyloid beta (1 to 42) (unknown origin) fibril formation at protein to compound ratio of 5:1 after 100 hrs by ThT fluorescence assay; method in brief: as §3
Saccharomyces cerevisiae = test: Inhibition of heat-induced amorphous aggregation of yeast ADH at 2.5 uM measured over 2 hrs by light scattering assay
Method in brief: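 ADH (5 μM) aggregation induced with 20 mM DTT and 2 mM EDTA (final) at 42 °C; light scattering followed as absorbance at 340 nm over 2 h, with or without C-PC (2.5 μM); triplicate, mean ± SEM.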

Catalase (Bos taurus) = target: T1, Catalase (Bos taurus) (UniProt P00432); test: Inhibition of heat-induced amorphous aggregation of bovine liver catalase at 2.5 uM measured over 2 hrs by light scattering assay
T1 sequence (whole entry): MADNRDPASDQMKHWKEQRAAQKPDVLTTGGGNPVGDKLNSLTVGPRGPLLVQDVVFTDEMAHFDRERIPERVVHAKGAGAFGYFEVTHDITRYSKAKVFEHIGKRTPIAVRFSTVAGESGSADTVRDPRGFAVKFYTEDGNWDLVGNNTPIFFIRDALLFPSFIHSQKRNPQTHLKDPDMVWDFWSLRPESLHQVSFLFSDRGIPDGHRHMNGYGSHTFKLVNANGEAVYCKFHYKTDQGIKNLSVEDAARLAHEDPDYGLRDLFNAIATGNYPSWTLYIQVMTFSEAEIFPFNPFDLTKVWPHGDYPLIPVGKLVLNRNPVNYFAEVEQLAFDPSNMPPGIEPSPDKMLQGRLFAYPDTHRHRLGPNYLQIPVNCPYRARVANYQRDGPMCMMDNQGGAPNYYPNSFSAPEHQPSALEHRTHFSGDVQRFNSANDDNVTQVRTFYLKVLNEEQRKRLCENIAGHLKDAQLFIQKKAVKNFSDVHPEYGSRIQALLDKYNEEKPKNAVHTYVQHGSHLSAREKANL
Method in brief: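 Catalase (5 μM) aggregated by heating at 55 °C; absorbance (light scattering) at 340 nm tracked for 2 h with or without C-PC (2.5 μM); triplicate, mean ± SEM.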

[11] = tested on: Alpha-synuclein (Homo sapiens), P37840 [A53T]; test: Binding affinity to human 15N-labeled alpha-synuclein A53T mutant expressed in Escherichia coli BL21(DE3) assessed as chemical perturbation at H50 at 7.5 uM by 2D 1H-15N HSQC NMR analysis
Method in brief: (§4)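 Uniformly 15N-labelled monomeric αS (grown in M9 medium with [15N]NH4Cl, IPTG-induced) titrated with C-PC; 1H–15N HSQC spectra in 10 mM Na2HPO4, 100 mM NaCl, pH 7.4; amide chemical shift changes and signal-to-noise monitored using prior resonance assignments.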

[12] = tested on: Alpha-synuclein (Homo sapiens), P37840 [A53T]; test: Binding affinity to human 15N-labeled alpha-synuclein A53T mutant expressed in Escherichia coli BL21(DE3) assessed as reduction in signal to noise ratio at 7.5 uM by 2D 1H-15N HSQC NMR analysis; method in brief: as §4
[13] = tested on: Alpha-synuclein (Homo sapiens), P37840 [A53T]; test: Binding affinity to human alpha-synuclein A53T mutant expressed in Escherichia coli BL21(DE3) assessed as compound-protein stable complex formation at 2 uM after 20 hrs by native mass spectrometry analysis
Method in brief: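 αS (10 μM) incubated with C-PC (2 μM) at 40 °C for 20 h, then analysed by native nanoelectrospray MS for αS–C-PC complex peaks versus monomer/dimer and C-PC oligomer species.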

[14] = tested on: Alpha-synuclein (Homo sapiens), P37840 [A53T]; test: Binding affinity to human alpha-synuclein A53T mutant expressed in Escherichia coli BL21(DE3) assessed as compound-protein stable complex formation at 2 uM after 20 hrs by size-exclusion chromatographic method

Chain of Amyloid-beta precursor protein (Homo sapiens) (P05067 whole entry): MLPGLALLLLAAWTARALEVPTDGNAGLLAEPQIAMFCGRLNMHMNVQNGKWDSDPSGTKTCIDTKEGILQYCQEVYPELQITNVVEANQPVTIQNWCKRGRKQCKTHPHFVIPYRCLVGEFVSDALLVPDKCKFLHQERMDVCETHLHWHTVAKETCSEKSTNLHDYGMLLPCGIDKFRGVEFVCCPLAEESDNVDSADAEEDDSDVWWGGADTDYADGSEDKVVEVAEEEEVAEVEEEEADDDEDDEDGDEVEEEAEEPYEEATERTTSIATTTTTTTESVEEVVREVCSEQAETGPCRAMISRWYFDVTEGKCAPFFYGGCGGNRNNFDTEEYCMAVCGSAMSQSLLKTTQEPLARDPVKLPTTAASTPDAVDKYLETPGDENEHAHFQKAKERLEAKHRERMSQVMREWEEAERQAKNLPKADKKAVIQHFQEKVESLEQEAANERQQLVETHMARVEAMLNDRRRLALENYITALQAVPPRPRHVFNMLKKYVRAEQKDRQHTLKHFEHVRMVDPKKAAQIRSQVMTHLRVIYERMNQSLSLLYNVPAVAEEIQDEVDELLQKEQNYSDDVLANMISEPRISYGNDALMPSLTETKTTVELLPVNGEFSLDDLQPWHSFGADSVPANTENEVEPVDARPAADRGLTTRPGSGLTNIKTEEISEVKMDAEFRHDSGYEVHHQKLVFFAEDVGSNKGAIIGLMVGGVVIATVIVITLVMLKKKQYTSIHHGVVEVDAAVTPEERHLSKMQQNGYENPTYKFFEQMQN

TIME [1]: 1.4e-06 h | inhibition [3]: Dose-dependent effect | inhibition [4]: 50% | inhibition [5]: Active | inhibition [6]: Active | inhibition [7]: Active | inhibition [8]: Active | inhibition [9]: Active | inhibition [10]: Active | inhibition (Saccharomyces cerevisiae): inactive | inhibition (Catalase (Bos taurus)): inactive | Activity [11]: Active | Activity [12]: Active | Activity [13]: inactive | Activity [14]: inactive
Compound: C/C=C1/C(=C\c2[nH]c(/C=C3N=C(/C=C4/NC(=O)C(CC)=C4C)C(C)=C/3CCC(=O)O)c(CCC(=O)O)c2C)NC(=O)C1C (stereo unspecified)
Activity [2]: inactive
